High-throughput results as filed in PubChem BioAssay.
TNF death inh: inhibitors of TNF-alpha triggered necroptosis, primary screen, cell-based, Jurkat FADD-/-, single concentration; Jurkat FADD-/- TNF necroptosis rescue, ATP luminescence, 24 h; 0 = TNF only, 100 = no-TNF cells; activation (protection from cell death), % at 10 µM; 0.068% of 220,000 active;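 active means activation, meaning protection from cell death, of at least 50% relative to plate controls; inactive means activation below 50%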;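 further: necroptosis triggered by 40 ng/mL TNF-alpha added together with compound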
Dynein transport: inhibitors of GR-EGFP nuclear translocation, primary screen, dynein cargo transport inhibitor project, imaging, high-content, 3617.4 mouse cells | test concentration mostly 20 µM; stimulated with dexamethasone, 1 µM; stronger effect = lower value | z-score, hits read low | AID 1381, 2008 | 0.47% of 220,000 active;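 active means plate z-score of nuclear minus cytoplasmic receptor signal below a set negative limit, without overly bright fluorescence or cell loss, cut at about -3.5 in these data, passing the limit was not always enough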;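 further: z-score of nuclear minus cytoplasmic ring GR-EGFP intensity difference per well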
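Buffer or medium – tet-free medium with charcoal-stripped serum · Signal – automated 10x imaging of fixed Hoechst-stained cells · Also added – dexamethasone agonist, 1.0 µM final, for 30 min · Incubation – induction 48 h, compound 1 h, agonist 30 min · Read-out – GR-EGFP nuclear translocation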
MDM2 E3 inh: MDM2-luciferase reporter signal enhancers, primary screen, MDM2 E3 ligase inhibitor project, cell-based, luminescence, 1536-well; E3 ubiquitin-protein ligase Mdm2 (Homo sapiens), Q00987; signal enhancement, % at 5 µM; AID 1230, 2008; 0.11% of 210,000 active; cell-based MDM2 ubiquitination luciferase reporter, 2 h; 0 = plate control, 100 = twice control, blank-subtracted;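 active means signal enhancement of 30% or more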;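 further: luminescence tracks abundance of the self-degrading MDM2-luciferase fusion protein; higher signal means inhibition of MDM2 E3 ligase activity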
Target sequence (Q00987 whole entry, looked up, the tested form may be a part): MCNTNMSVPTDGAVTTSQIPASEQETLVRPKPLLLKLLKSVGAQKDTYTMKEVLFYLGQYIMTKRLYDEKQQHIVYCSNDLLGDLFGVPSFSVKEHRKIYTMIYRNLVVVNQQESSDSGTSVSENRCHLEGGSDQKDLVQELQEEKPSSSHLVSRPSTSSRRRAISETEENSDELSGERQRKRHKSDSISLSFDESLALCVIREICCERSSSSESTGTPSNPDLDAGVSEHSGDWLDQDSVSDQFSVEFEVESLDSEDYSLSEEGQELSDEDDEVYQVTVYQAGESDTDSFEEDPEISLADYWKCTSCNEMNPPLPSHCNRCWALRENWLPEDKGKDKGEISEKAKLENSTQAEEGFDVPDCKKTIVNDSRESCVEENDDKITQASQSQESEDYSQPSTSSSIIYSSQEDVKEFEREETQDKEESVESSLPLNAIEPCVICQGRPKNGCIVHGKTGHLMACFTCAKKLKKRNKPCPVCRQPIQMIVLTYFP
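System: stable MDM2–luciferase fusion reporter cells / Input: 2000 cells seeded into each well / Schedule: 4 h settle plus 2 h compound, 37 °C / Compound: single-point 5 µM / Buffer or medium: cells held in DMEM / Benchmarks: control and blank well means / Evaluation: percent signal gain over controls, blank-subtracted / Measured by: luciferase luminescence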
zVAD death inh: inhibitors of zVAD-triggered necroptosis, primary screen, L929 cells; L929 zVAD necroptosis rescue, ATP luminescence, 24 h; with zVAD 60 µM; viability rescue, % at 10 µM; 0.38% of 220,000 active; AID 1377, 2008;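 active means activation, scaled between plate controls, above about 75%, limit read from the data; inactive means activation under that limit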;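 further: 0% = zVAD with DMSO and 100% = DMSO alone without zVAD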
Autophagy HCS: autophagy modulators in MEF cells, primary screen, imaging, high-content, MEF GFP-LC3; MEF GFP-LC3 puncta imaging; test concentration mostly 10 µM; calls only at 10 µM (by protocol); 0.98% of 190,000 active; AID 463193, 2010;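 active means percentage of spot-positive cells more than 3 SD above its plate mean, without a fluorescence outlier flag or 80% toxicity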;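 further: spot-positive cell cutoff set from DMSO-treated cells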
Numbers without * were called inactive; i = inactive; / = not tested or not shown; + = active, no number. In the library only some 1.8% were active in any assay of this set; here they are far more common.

SMILES	TNF death inh	Dynein transport	MDM2 E3 inh	zVAD death inh	Autophagy HCS
COc1ccc(C(C(N)=O)c2ncc(C(F)(F)F)cc2Cl)cc1OC (stereo unspecified)	-1	0.78	-24	1	i
Cc1ccnc(N/C=C(/NC(=O)c2ccccc2)C(=O)N/N=C\c2ccc(Cl)cc2)n1	-4	1	/	-1	/
COc1ccccc1C(=O)NNC(=O)c1cccc(Cl)c1	-1	-0.77	-11	3	+
Fc1ccccc1Oc1nc(-c2ccncc2)nc2ccccc12	1	-0.18	-13	4	/
Cc1ccc(N2C(=O)N(CC(=O)NCc3ccccc3Cl)C(=O)C2C)cc1 (stereo unspecified)	-1	0.98	-5	2	i
COC(=O)CN(c1ccccc1)S(=O)(=O)c1cc(Br)ccc1OC	0	1.5	-46	0	i
O=c1[nH]c2cc3c(cc2cc1CN(Cc1nnnn1CC1CCCO1)C1CCCC1)OCO3 (stereo unspecified)	-5	-0.41	30*	0	i
NS(=O)(=O)c1ccc(N/N=C/c2cn(-c3ccccc3)nc2-c2ccccc2)c([N+](=O)[O-])c1	-1	-0.46	-11	2	i
COc1ccccc1C(c1nnnn1CCc1ccccc1)N1CCN(c2ccccc2)CC1 (stereo unspecified)	-4	0.062	-12	0	i
O=C(NCC1CCCO1)c1cc2c(s1)CS(=O)(=O)C2 (stereo unspecified)	1	0.21	-10	0	+
CN(C)C=Nc1ccc(Cl)c(Cl)c1	9	0.34	-18	0	/
CCOc1ccc(-n2c(C)c(C(C)=O)c(C(C)=O)c2C)cc1	0	-0.69	-7	0	+
O=C(Cn1c2ccccc2c(=O)c2ccccc21)N/N=C/c1cc([N+](=O)[O-])ccc1N1CCCCC1	-2	-0.33	-20	1	+
CC[N+]1=C(C)C(C)(C)c2cc(C)ccc21	-4	1.2	-12	-1	i
Nc1c(C(=O)NC2CC2)c2nc3ccccc3nc2n1-c1ccc2c(c1)OCO2	-8	-0.44	/	51	i
FC(F)(F)c1cccc(NC(=S)N(CCCN2CCCC2)Cc2cccn2Cc2ccc(Cl)cc2)c1	0	0.21	8	0	+
Cc1cccc2cc3c(N)c(C(=O)Nc4ccc(N5CCOCC5)cc4)sc3nc12	-11	-0.49	-7	11	i
COc1ccc(NC(=O)CCl)cn1	18	1	-2	3	/
COc1ccc(C(=O)/C=C/c2cccs2)c(OC(=O)N2CCOCC2)c1	1	-2.4	-11	0	i
Cc1ccc(-c2nnc(CCC(=O)NCC3C4CC5CC(C4)CC3C5)o2)s1 (stereo unspecified)	-1	-1.3	-6	1	i
CNc1ccc(Br)cc(C(=O)/C=C/c2cc(OC)ccc2OC)c1=O	-11	-4.1*	-2	0	i
COc1ccc(-c2csc(NC(=S)NC(=O)c3ccco3)n2)cc1	-1	-0.49	14	-1	+
N#Cc1c(N)nc2c(c1-c1cccc(O)c1)CCCCCC2	-4	-0.76	147*	0	i
Nc1nc(N2CCCCC2)c(C=O)c(N2CCCCC2)n1	2	-0.13	-21	0	+
C/C(CC1CC2=C(CC1(C)C)C(C)(C)CCC2)=N\NC(N)=S (stereo unspecified)	-12	0.65	-12	-2	+
SMILES	TNF death inh	Dynein transport	MDM2 E3 inh	zVAD death inh	Autophagy HCS
COc1ccc2c(c1)O[C@H](c1ccc3c(c1)OCO3)[C@@H](O)C2=O	2	0.59	/	79*	i
CCN(CC)c1ccc(/C=N/N=C(N)N)c(O)c1	-6	1.9	-5	1	+
COc1ccc2nc(SCC(=O)C(C)(C)C)[nH]c2c1	5	-1	-20	1	/
COC(=O)CSC(C)C(=O)Nc1nnc(C(C)C)s1 (stereo unspecified)	0	-0.16	-5	2	+
Cc1[nH]c2ccccc2c1/C=C/c1nc2ccccc2c(=O)n1-c1ccc([N+](=O)[O-])cc1	1	-0.19	-8	2	+
COc1cc(NC(=O)c2cc(Cl)ccc2Cl)ccc1-c1cc2ccccc2oc1=O	-6	-0.74	-3	0	+
